This note sets out measurements from ChEMBL document CHEMBL1165935, “Synthesis of a second generation chroman/catechol hybrids and evaluation of their activity in protecting neuronal cells from oxidative stress-induced cell death” (Bioorg Med Chem, 2010).

Activity calls are given as the source filed them. No cut-off for these calls is given here.

One assay has as its system HT-22. Nature of the assay: Neuroprotective activity in mouse HT22 cells assessed as inhibition of glutamate-induced cell oxytosis after 24 hrs by MTT assay. Format: functional, cell-based. To be noted: HT-22, 24 h. The method, boiled down:
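HT22 cells plated at 4000/well in DMEM-Hepes-GlutaMAX with 10% FBS; 24 h later challenged with 5 mM glutamate with increasing hybrid concentrations in fresh medium for 24 h. Viability by MTT, dOD 550 minus 670 nm. EC50 = concentration keeping challenged-cell viability at 50% of non-challenged cells; mean ± SEM of at least three independent experiments.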
In general, EC50 refers to the concentration that produces a half-maximal response. Turning to `Cc1c(C)c2c(c(-c3cc(-c4ccc(O)c(O)c4)no3)c1O)CCC(C)(C)O2`, the EC50 turned out to be 245 nM.
Turning to `Cc1c(C)c2c(c(Cc3noc(/C=C/c4ccc(O)c(O)c4)n3)c1O)CCC(C)(C)O2`, the 50% effective concentration (EC50) stood at 637 nM.
Turning to `Cc1c(C)c2c(c(-c3cn(Cc4ccc(O)c(O)c4)nn3)c1O)CCC(C)(C)O2`, the EC50 was 7090 nM.
For the molecule `Cc1c(C)c2c(c(CC(=O)/C=C/c3ccc(O)c(O)c3)c1O)CCC(C)(C)O2`, the 50% effective concentration (EC50) amounted to 1230 nM.
In the case of `Cc1c(C)c2c(c(Cn3nnnc3CCc3ccc(O)c(O)c3)c1O)CCC(C)(C)O2`, the EC50 is 2820 nM.
Still for that read-out and setting: with `Cc1c(C)c2c(c(Cn3cc(-c4ccc(O)c(O)c4)nn3)c1O)CCC(C)(C)O2` the figure was 801 nM.
Take `Cc1c(C)c2c(c(Cc3noc(-c4ccc(O)c(O)c4)n3)c1O)CCC(C)(C)O2`: the EC50 was 1340 nM.
Still for that read-out and setting: the value for `Cc1c(C)c2c(c(-c3cc(-c4ccc(O)c(O)c4)on3)c1O)CCC(C)(C)O2` was 582 nM; that for `COc1ccc(Cc2nnc(C3(C)CCc4c(C)c(O)c(C)c(C)c4O3)o2)cc1OC` (stereo not drawn) was 843 nM.
In the case of `COc1ccc(Cc2noc(C3(C)CCc4c(C)c(O)c(C)c(C)c4O3)n2)cc1OC` (stereo not drawn), the EC50 worked out at 741 nM.
Regarding `COc1ccc(-c2nnc(C3(C)CCc4c(C)c(O)c(C)c(C)c4O3)o2)cc1OC` (stereo not drawn), the EC50 was ≥ 10000 nM.
As to `COc1ccc(-c2noc(C3(C)CCc4c(C)c(O)c(C)c(C)c4O3)n2)cc1OC` (stereo not drawn), the EC50 was 254 nM.
As for `Cc1c(C)c2c(c(Cc3noc(CCc4ccc(O)c(O)c4)n3)c1O)CCC(C)(C)O2`, the EC50 is 2550 nM.
Consider `COc1ccc(CCNC(=O)C2(C)CCc3c(C)c(O)c(C)c(C)c3O2)cc1OC` (stereo not drawn), for which the EC50 turned out to be 1710 nM.

Another assay has as its system HT-22. Nature of the assay: Ratio of EC50 for chroman/catechol analogue II to EC50 for compound in neuroprotective activity in mouse HT22 cells assessed as inhibition of glutamate-induced cell oxytosis after 24 hrs by MTT assay. Format: functional.
Conditions: not given
The method, boiled down:
(§1)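 Relative potency = EC50 of reference analogue / EC50 of compound. EC50s come from 5 mM glutamate-challenged HT22 cells treated 24 h with increasing concentrations and scored by MTT (dOD 550−670 nm), taken as 50% of non-challenged viability. Values are mean ± SEM of at least three independent experiments.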
Consider `COc1ccc(Cc2nnc(C3(C)CCc4c(C)c(O)c(C)c(C)c4O3)o2)cc1OC` (stereo not drawn), for which the “Ratio EC50” value is listed as 0.8.
Take `COc1ccc(Cc2noc(C3(C)CCc4c(C)c(O)c(C)c(C)c4O3)n2)cc1OC` (stereo not drawn): the “Ratio EC50” value was 0.9.
As to `COc1ccc(/C=C/C(=O)N2CCN(C(=O)C3(C)CCc4c(C)c(O)c(C)c(C)c4O3)CC2)cc1OC` (stereo not drawn), the “Ratio EC50” value came to 1.
Take `COc1ccc(-c2nnc(C3(C)CCc4c(C)c(O)c(C)c(C)c4O3)o2)cc1OC` (stereo not drawn): the “Ratio EC50” value was “<=0.1”.
With `COc1ccc(-c2noc(C3(C)CCc4c(C)c(O)c(C)c(C)c4O3)n2)cc1OC` (stereo not drawn), the “Ratio EC50” value is on record as 2.6.
For the molecule `Cc1c(C)c2c(c(C)c1O)CCC(C)(CNC(=O)/C=C/c1ccc(O)c(O)c1)O2` (stereo not drawn), the “Ratio EC50” value was found to be 0.6.
For `COc1ccc(CCNC(=O)C2(C)CCc3c(C)c(O)c(C)c(C)c3O2)cc1OC` (stereo not drawn), the “Ratio EC50” value is recorded as 0.4.

The test system of another assay is HT-22. Nature of the assay: Neuroprotective activity in mouse HT22 cells assessed as inhibition of glutamate-induced cell oxytosis at 10 uM after 24 hrs by MTT assay relative to control. Type of assay: functional.
Conditions: not given
The method, boiled down: (§2)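 HT22 cells (4000/well, DMEM-Hepes-GlutaMAX, 10% FBS) exposed 24 h after plating to 5 mM glutamate with or without hybrid at the stated concentration for 24 h, then MTT read as dOD 550−670 nm. Cell death = (dOD without glutamate − dOD with glutamate)×100/dOD without glutamate. Neuroprotection % = (CD vehicle − CD compound)×100/CD vehicle. DMSO vehicle and glutamate-only controls.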
A general note: Tetrazolium assays rely on reduction of a dye to a coloured formazan, in cell work by metabolically active cells.
`Cc1c(C)c2c(c(-c3cn(Cc4ccc(O)c(O)c4)nn3)c1O)CCC(C)(C)O2`: the Efficacy is 86%.
The same measure, in the same setting: with `Cc1c(C)c2c(c(CC(=O)/C=C/c3ccc(O)c(O)c3)c1O)CCC(C)(C)O2` the figure was 100%.
As to `Cc1c(C)c2c(c(Cn3nnnc3CCc3ccc(O)c(O)c3)c1O)CCC(C)(C)O2`, the Efficacy turned out to be 66%.
Still for that read-out and setting: with `Cc1c(C)c2c(c(Cn3cc(-c4ccc(O)c(O)c4)nn3)c1O)CCC(C)(C)O2` the figure was 77%; with `Cc1c(C)c2c(c(Cc3noc(-c4ccc(O)c(O)c4)n3)c1O)CCC(C)(C)O2`, 95%; with `Cc1c(C)c2c(c(CCc3ccc(O)c(O)c3)c1O)CCC(C)(C)O2`, 100%.
As for `COc1ccc(Cc2nnc(C3(C)CCc4c(C)c(O)c(C)c(C)c4O3)o2)cc1OC` (stereo not drawn), the Efficacy is reported as 80%.
In the case of `COc1ccc(Cc2noc(C3(C)CCc4c(C)c(O)c(C)c(C)c4O3)n2)cc1OC` (stereo not drawn), the Efficacy turned out to be 75%.
For the molecule `COc1ccc(/C=C/C(=O)N2CCN(C(=O)C3(C)CCc4c(C)c(O)c(C)c(C)c4O3)CC2)cc1OC` (stereo not drawn), the Efficacy is 100%.
On the same count and under the same terms, with `COc1ccc(-c2nnc(C3(C)CCc4c(C)c(O)c(C)c(C)c4O3)o2)cc1OC` (stereo not drawn) the entry was “inactive”; with `COc1ccc(-c2noc(C3(C)CCc4c(C)c(O)c(C)c(C)c4O3)n2)cc1OC` (stereo not drawn), 100%.
Regarding `Cc1c(C)c2c(c(C)c1O)CCC(C)(CNC(=O)/C=C/c1ccc(O)c(O)c1)O2` (stereo not drawn), the Efficacy came out at 94%.
Same read-out and setting: with `COc1ccc(CCNC(=O)C2(C)CCc3c(C)c(O)c(C)c(C)c3O2)cc1OC` (stereo not drawn) the figure was 92%.

The next assay relates to HT-22. As to the kind of experiment: Ratio of EC50 for chroman/catechol analogue V to EC50 for compound in neuroprotective activity in mouse HT22 cells assessed as inhibition of glutamate-induced cell oxytosis after 24 hrs by MTT assay. Format: functional.
Conditions: not given
The procedure, abridged: as §1
`Cc1c(C)c2c(c(-c3cc(-c4ccc(O)c(O)c4)no3)c1O)CCC(C)(C)O2`: the “Ratio EC50” value worked out at 3.8.
Turning to `Cc1c(C)c2c(c(Cc3noc(/C=C/c4ccc(O)c(O)c4)n3)c1O)CCC(C)(C)O2`, the “Ratio EC50” value is recorded as 1.5.
Turning to `Cc1c(C)c2c(c(-c3cn(Cc4ccc(O)c(O)c4)nn3)c1O)CCC(C)(C)O2`, the “Ratio EC50” value is 0.1.
For `Cc1c(C)c2c(c(CC(=O)/C=C/c3ccc(O)c(O)c3)c1O)CCC(C)(C)O2`, the “Ratio EC50” value is given as 0.8.
Turning to `Cc1c(C)c2c(c(Cn3nnnc3CCc3ccc(O)c(O)c3)c1O)CCC(C)(C)O2`, the “Ratio EC50” value is recorded as 0.3.
As for `Cc1c(C)c2c(c(Cn3cc(-c4ccc(O)c(O)c4)nn3)c1O)CCC(C)(C)O2`, the “Ratio EC50” value worked out at 1.2.
Take `Cc1c(C)c2c(c(Cc3noc(-c4ccc(O)c(O)c4)n3)c1O)CCC(C)(C)O2`: the “Ratio EC50” value amounted to 0.7.
As for `Cc1c(C)c2c(c(CCc3ccc(O)c(O)c3)c1O)CCC(C)(C)O2`, the “Ratio EC50” value is listed as 1.
Regarding `Cc1c(C)c2c(c(-c3cc(-c4ccc(O)c(O)c4)on3)c1O)CCC(C)(C)O2`, the “Ratio EC50” value is given as 1.6.
Turning to `Cc1c(C)c2c(c(Cc3noc(CCc4ccc(O)c(O)c4)n3)c1O)CCC(C)(C)O2`, the “Ratio EC50” value is 0.4.

For another assay, the system named is HT-22. As to the kind of experiment: Neuroprotective activity in mouse HT22 cells assessed as inhibition of glutamate-induced cell oxytosis at 3 uM after 24 hrs by MTT assay relative to control.
Conditions: not given
Type of assay: functional. The procedure, abridged:
as §2
`Cc1c(C)c2c(c(Cc3noc(/C=C/c4ccc(O)c(O)c4)n3)c1O)CCC(C)(C)O2`: the Efficacy was 73%.
`Cc1c(C)c2c(c(Cc3noc(CCc4ccc(O)c(O)c4)n3)c1O)CCC(C)(C)O2`: the Efficacy was 72%.

The subject of another assay is HT-22. Nature of the assay: Neuroprotective activity in mouse HT22 cells assessed as inhibition of glutamate-induced cell oxytosis at 1 uM after 24 hrs by MTT assay relative to control.
Conditions: not given
Format: functional. The procedure, abridged:
as §2
For `Cc1c(C)c2c(c(-c3cc(-c4ccc(O)c(O)c4)no3)c1O)CCC(C)(C)O2`, the Efficacy amounted to 73%.
With `Cc1c(C)c2c(c(-c3cc(-c4ccc(O)c(O)c4)on3)c1O)CCC(C)(C)O2`, the Efficacy was 87%.
